Measured values taken from ChEMBL document CHEMBL3286239, “Synthesis and biological evaluation of novel naphthalene compounds as potential antidepressant agents” (Eur J Med Chem, 2014).
Active and inactive are the calls of the source. The calls are words filed in the database; no cut-off is given here.

Key:
[1] = system: PC-12; test: Neurorestorative activity against H2O2-induced oxidant injury in rat PC12 cells assessed as restorative rate at 10 uM measured after 48 hrs pretreated with 200 uM H2O2 for 1 hr by MTT assay; type: functional
Outline: (§1)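 PC12 cells at 1×10^4/well in DMEM with 10% FBS and 5% horse serum for 24 h. Exposed to 200 μM H₂O₂ for 1 h, washed twice with PBS, then compound (10, 20 or 40 μM) in DMEM for 48 h. MTT 0.5 mg/ml final for 4 h, DMSO solubilization, A570. Restoration rate from absorbance relative to injured control; mean ± S.D. of six independent experiments.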

[2] = (§2) Cytotoxicity against human HEK293 cells as inhibition of cell viability at 80 uM after 24 hrs by MTT assay; type: cell-based; conditions: HEK293 cells, read-out: INH
[3] = system: PC-12; test: Neuroprotective activity against rat PC12 cells assessed as protection against corticosterone- induced lesion at 1.25 uM after 1 day by MTT assay; type: functional
Outline: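 Low-differentiated PC12 cells at 1×10^4/well in DMEM with 5% heat-inactivated horse serum and 10% FBS for 24 h. Then 200 μM corticosterone plus compound at 1.25 μM for 1 day. MTT 0.5 mg/ml final for 4 h, formazan in DMSO, A570. Protection rate = (A_drug − A_corticosterone)/A_corticosterone ×100; mean ± S.D. of six independent experiments.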

[4] = Cytotoxicity against human L02 cells as inhibition of cell viability at 80 uM after 24 hrs by MTT assay; type: cell-based; conditions: for cytotoxicity at 24 h, 80 µM: L02 cells, read-out: INH
[5] = system: PC-12; test: Neurorestorative activity against H2O2-induced oxidant injury in rat PC12 cells assessed as restorative rate at 20 uM measured after 48 hrs pretreated with 200 uM H2O2 for 1 hr by MTT assay; type: functional; outline: as §1
[6] = system: PC-12; test: Neurorestorative activity against H2O2-induced oxidant injury in rat PC12 cells assessed as restorative rate at 40 uM measured after 48 hrs pretreated with 200 uM H2O2 for 1 hr by MTT assay; type: functional; outline: as §1
[7] = system: PC-12; test: Neuroprotective activity against corticosterone- induced morphological change in rat PC12 cells assessed as decrease in cycloid shape at 1.25 uM after 24 hrs by inverted microscopic analysis; type: functional, cell-based
Outline: (§3)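 PC12 cells seeded at 1×10^6 cells/mL and grown 1 d. Exposed to corticosterone 0.2 mM with or without drug at 1.25 μM for 24 h. Photographed by inverted microscope in three random fields per group. Cells with shrunk axons and cycloid shape counted as injured, normal neuron-like cells counted separately, using computer-assisted image analysis.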

[8] = system: Mus musculus; test: Antidepressant-like activity in C57 mouse assessed as reduction in immobility time at 32 mg/kg, ip administered from day 2 to 15 measured on 2nd and 15th day 30 mins after drug challenge by forced swim test; type: functional; conditions: route intraperitoneal
Outline: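 Male C57 mice (20–24 g), 10 per group. Day 1: 15 min pre-swim in a cylinder (20 cm diameter) with 15 cm water at 22–25 °C. Days 2–15: daily i.p. 32 mg/kg in 30% β-cyclodextrin. On days 2 and 15, a 6 min swim 30 min after dosing. Immobility (speed <20 mm/s) scored over the last 4 min from video. Mean ± S.D.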

[9] = system: PC-12; test: Neuroprotective activity against corticosterone- induced morphological change in rat PC12 cells assessed as decrease in shrunk axons at 1.25 uM after 24 hrs by inverted microscopic analysis; type: functional, cell-based; outline: as §3
[10] = system: Mus musculus; test: Toxicity in C57 mouse assessed as increase in spontaneous locomotor activity at 32 mg/kg, ip for 14 days by open field test; type: organism-based; set-up: dose 32 mg/kg, route intraperitoneal; conditions: in vivo, 336 h
Outline: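 Male C57 mice (20–24 g), 10 per group, 12 h light/dark cycle, food and water ad libitum. Dosed i.p. at 32 mg/kg daily for 14 days, then total distance travelled measured in an open field arena.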

[11] = system: HEK293; test: as §2; type: cell-based; conditions: hek293, 24 h, 80 µM

SMILES	Activity [1]	cytotoxicity at 24 h, 80 µM [2] [%]	Activity [3]	cytotoxicity at 24 h, 80 µM [4] [%]	Activity [5]	Activity [6]	inhibition [7]	inhibition in vivo at 32 mg/kg [8] [%]	inhibition [9]	Activity [10] [%]	Activity [11]	Activity ([4]; l02, 24 h, 80 µM)
COc1ccc2cccc(CCNC(=O)C3CN(C(=O)c4ccc(C#N)cc4)C3)c2c1	inactive	17.5	25.8%	1	inactive	inactive						
COc1ccc(C(=O)N2CC(C(=O)NCCc3cccc4ccc(OC)cc34)C2)cc1	inactive	8.9	inactive	7.8	inactive	inactive						
COc1ccc(OC)c(C(=O)N2CC(C(=O)NCCc3cccc4ccc(OC)cc34)C2)c1	inactive	33.4	22.3%	1.3	inactive	inactive						
COc1cc(OC)cc(C(=O)N2CC(C(=O)NCCc3cccc4ccc(OC)cc34)C2)c1	inactive	13.1	inactive	13.1	2.1%	inactive						
COc1ccc2cccc(CCNC(=O)C3CN(S(C)(=O)=O)C3)c2c1	0.9%	8.5	1.4%	4.4	inactive	3.7%						
COc1ccc2cccc(CCNC(=O)C3CN(C(=O)c4ccc(Cl)cc4)C3)c2c1	0.3%	11.8	39.2%	5.9	inactive	4.7%	Active	49.1	Active			
COc1ccc2cccc(CCNC(=O)C3CN(C(=O)c4ccccc4)C3)c2c1	2.9%	11.9	inactive	3.8	6.6%	4.6%						
COc1ccc2cccc(CCNC(=O)C3CN(C(=O)c4cc([N+](=O)[O-])cc([N+](=O)[O-])c4)C3)c2c1	inactive	11.1	inactive	15.8	1.7%	inactive						
COc1ccc2cccc(CCNC(=O)C3CN(C(=O)c4ccc(C(F)(F)F)cc4)C3)c2c1	inactive	24.6	14.6%	7.9	inactive	inactive						
COc1ccc2cccc(CCNC(=O)C3CN(S(=O)(=O)c4ccc(C)cc4)C3)c2c1	inactive	3.6	inactive	2.7	inactive	inactive						
CCC(=O)N1CC(C(=O)NCCc2cccc3ccc(OC)cc23)C1	inactive	11.2	inactive	2.9	inactive	7.5%						
CNCCC(Oc1ccc(C(F)(F)F)cc1)c1ccccc1 (stereo unspecified) [FLUOXETINE]	2.8%		19.7%		inactive	inactive		50.7		66.4		
COc1ccc2cccc(CCNC(=O)C3CN(C(=O)c4ccncc4Cl)C3)c2c1	inactive	17.3	inactive	4.8	inactive	2.1%						
COc1ccc2cccc(CCNC(C)=O)c2c1 [AGOMELATINE]	inactive		26.2%		2.7%	inactive		8.4		85.3		
COc1ccc2cccc(CCNC(=O)C3CN(C(=O)C(F)(F)F)C3)c2c1	inactive		43.5%	2.6	inactive	inactive	Active	58.4	Active	88.5	Non-toxic	
CC#C[C@]1(O)CC[C@H]2[C@@H]3CCC4=CC(=O)CCC4=C3[C@@H](c3ccc(N(C)C)cc3)C[C@@]21C [MIFEPRISTONE]			31.1%									
COc1ccc2cccc(CCNC(=O)C3CN(S(=O)(=O)N(C)C)C3)c2c1	inactive	4.6	inactive	7.4	2.1%	inactive						
COc1ccc2cccc(CCNC(=O)C3CN(C(=O)N(C)C)C3)c2c1	inactive	2.5	inactive		1.2%	4.3%						Non-toxic
COc1ccc2cccc(CCNC(=O)C3CN(C(=O)c4ccco4)C3)c2c1	inactive	26.4	38.8%	3.2	inactive	inactive		36.2				
COc1ccc2cccc(CCNC(=O)C3CN(C(=O)OCc4ccccc4)C3)c2c1	3.2%	1	inactive	12.1	6.6%	7.3%						
COc1ccc2cccc(CCNC(=O)C3CN(C(C)=O)C3)c2c1	inactive	6.2	inactive	2.3	0.6%	1%						
COc1ccc2cccc(CCNC(=O)C3CN(C(=O)c4ccccn4)C3)c2c1	0.7%	31.8	inactive	11.2	inactive	inactive						
COc1ccc2cccc(CCNC(=O)C3CN(S(=O)(=O)c4ccc(Cl)cc4)C3)c2c1	4.6%	21.5	25.3%	33.6	4.5%	6.8%						
